Compound activity as filed in PubChem BioAssay.
A selection: hits, their analogues and other compounds. The true share with any hit is near 3%.
SENP8 block-1: inhibitors of human SENP8 protease; Q96LD8; purified SENP8, Z-RLRGG-aminoluciferin cleavage, luminescence; inhibition, % at 10 µM; 1.2% of 330,000 active; AID 2540; in the data active = inhibition above about 50%
Target sequence (Q96LD8 whole entry, looked up): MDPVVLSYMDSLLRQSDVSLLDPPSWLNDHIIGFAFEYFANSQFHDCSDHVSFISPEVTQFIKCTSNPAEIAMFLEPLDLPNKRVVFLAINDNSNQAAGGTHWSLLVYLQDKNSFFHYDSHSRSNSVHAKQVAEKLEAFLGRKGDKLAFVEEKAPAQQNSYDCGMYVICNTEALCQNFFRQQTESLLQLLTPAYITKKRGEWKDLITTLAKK
SENP7 block: inhibitors of human SENP7 protease; Q9BQF6; 1.5% of 330,000 active; recombinant SENP7, Z-RLRGG-aminoluciferin luminescence, 40 min; inhibition, % at 5 µM;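 active = inhibition above about 50% at the single test dose, limit read from the data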;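 also: plate controls were DMSO with enzyme for no effect and no enzyme buffer wells for full effect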
SENP8 block-2: inhibitors of human SENP8 protease; Q96LD8; recombinant SENP8, Nedd8 substrate fluorescence; inhibition, % at 20 µM; 0.64% of 360,000 active; in the data active = inhibition mostly above about 40%, no sharp cut-off; inactive = mostly below about 27%
SENP6 inh: SENP6 protease inhibition; Q9GZR1; inhibition, % at 10 µM; AID 2599; Recombinant SENP6 catalytic domain, aminoluciferin luminescence; 1.8% of 330,000 active;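 active = inhibition above about 50% at the single tested dose, limit read from the data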;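 also: plate controls were DMSO wells with enzyme for no effect and DMSO wells lacking enzyme for full effect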
UBC13 polyUb: inhibitors of human UBC13 polyubiquitin chain formation. 0.47% of 330,000 active. inhibition, % at 20 µM. TR-FRET. P61088. AID 485273; in the data active = inhibition above about 45%, passing the limit was not always enough
Target sequence (P61088 whole entry, looked up): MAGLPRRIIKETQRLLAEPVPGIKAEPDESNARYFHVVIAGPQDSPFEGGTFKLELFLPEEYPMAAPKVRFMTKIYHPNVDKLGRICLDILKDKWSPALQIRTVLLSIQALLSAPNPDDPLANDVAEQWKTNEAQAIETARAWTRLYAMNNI
Apaf-1 inh: inhibitors of human Apaf-1 apoptosome. AID 489030. O14727. 0.71% of 330,000 active. inhibition, % at 20 µM. reconstituted apoptosome caspase-3 activity, DEVD-Rh110 fluorescence; active = inhibition of at least 40% at 20 µM;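 also: plate controls were DMSO wells for no effect and DEVD-CHO caspase inhibitor wells for full effect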
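Material: reconstituted apoptosome with Apaf-1, cytochrome c, caspase-9, procaspase-3, dATP. Technique: Rh110 fluorescence intensity. Buffer or medium: pH 7.5 Hepes buffer with CHAPS, BSA, DTT. Times: 30 min plus 50 min, RT.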
Apaf-1 inh conf2: confirmation of Apaf-1 inhibitors; 25% of 1,800 active; AID 504614; inhibition, % at 20 µM; shares compounds with Apaf-1 inh; reconstituted apoptosome, caspase-3 DEVD-Rh110 fluorescence;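 active = mean inhibition of at least 40% at 20 µM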;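 also: plate controls were DMSO wells for no effect and DEVD-CHO caspase inhibitor control wells for full effect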
Rh110 interf inh: Rh110 signal interference in Apaf-1 inhibitor counter-screen. shares compounds with Apaf-1 inh. activation (fluorescence interference), % at 20 µM. Rh110 fluorescence interference, quenched caspase reaction. 1,800 tested, under 10 active;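 active = signal rise of 40% or more at 20 µM, treated as a fluorescence artifact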
Fluor interf inh: shows fluorescence interference in the Apaf-1 inhibitor assay format; shares compounds with Apaf-1 inh; fluorescence interference counterscreen, Apaf-1 assay format; IC50, µM; 460 tested, under 10 active; AID 588538; call rule not given here
An asterisk follows results filed as active.

Results for C#CCn1c(=O)cc(C)c2ccccc21 ?
SENP8 block-1: 1; SENP7 block: 5; SENP8 block-2: 11; SENP6 inh: 4; UBC13 polyUb: 4; Apaf-1 inh: -7

What do the screens show for `O=C(NCc1cccnc1)c1ccc(NS(=O)(=O)c2ccc(F)cc2)cc1`?
SENP8 block-1: 9; SENP7 block: 0; SENP8 block-2: -4; SENP6 inh: 19; UBC13 polyUb: -8; Apaf-1 inh: 1

How did Cc1cccc(NC(=S)NCc2ccc3c(c2)cc(C)n3C)c1C do in these assays?
SENP8 block-1: 3; SENP7 block: 2; SENP8 block-2: -2; SENP6 inh: -12; UBC13 polyUb: 10; Apaf-1 inh: 66*; Apaf-1 inh conf2: 16; Rh110 interf inh: 5

Results for CC(C)(C)c1ccc(S(=O)(=O)/N=C2\C=C(NS(=O)(=O)c3ccccc3)C(=O)c3ccccc32)cc1 ?
SENP8 block-1: 3; SENP7 block: 7; SENP8 block-2: 51*; SENP6 inh: 27; UBC13 polyUb: -81; Apaf-1 inh: 46*; Apaf-1 inh conf2: 53*; Rh110 interf inh: 4; Fluor interf inh: >100

What do the screens show for `CCc1ccccc1NC(=O)CNC(=O)CCNC(=O)Nc1ccccc1`?
SENP8 block-1: 4; SENP7 block: -12; SENP8 block-2: 8; SENP6 inh: 7; UBC13 polyUb: 12; Apaf-1 inh: -11

How did O=C(NCCc1ccccc1)c1ccc2nc(-c3ccco3)c(-c3ccco3)nc2c1 do in these assays?
SENP8 block-1: 15; SENP7 block: 2; SENP8 block-2: -295; SENP6 inh: 13; UBC13 polyUb: -43; Apaf-1 inh: 46*; Apaf-1 inh conf2: 29; Rh110 interf inh: 7

How did O=C(CCC(=O)N1CCN(Cc2ccccc2)CC1)Nc1nnc(C2CCCCC2)s1 do in these assays?
SENP8 block-1: -10; SENP7 block: 8; SENP8 block-2: 0; SENP6 inh: 10; UBC13 polyUb: -5; Apaf-1 inh: 6

Results for Cc1sc2nc(CSC(C)C(=O)N3CCOCC3)[nH]c(=O)c2c1C (centres undefined) ?
SENP8 block-1: -6; SENP7 block: -6; SENP8 block-2: -18; SENP6 inh: -5; UBC13 polyUb: -6; Apaf-1 inh: 2

What do the screens show for `COc1ccc2c(CC(=O)Nc3ccccc3N3CCOCC3)coc2c1`?
SENP8 block-1: 7; SENP7 block: 2; SENP8 block-2: 18; SENP6 inh: -11; UBC13 polyUb: 12; Apaf-1 inh: -25

How did COc1cccc(NC(=O)C2(C)CCCN2C(=O)C(C)C)c1 (centres undefined) do in these assays?
SENP8 block-2: 23

Results for Cc1ccc(N=Nc2c(C)[nH]n(-c3ccccc3)c2=O)cc1Br ?
SENP8 block-1: 14; SENP7 block: 1; SENP8 block-2: 24; SENP6 inh: 3; UBC13 polyUb: -15; Apaf-1 inh: 3

Results for CCCCCCOC(=O)C(C#N)c1nc2ccccc2nc1N1CCN(CC)CC1 (centres undefined) ?
SENP8 block-1: -3; SENP7 block: -4; SENP8 block-2: -71; SENP6 inh: -3; UBC13 polyUb: 15; Apaf-1 inh: 42*; Apaf-1 inh conf2: 28; Rh110 interf inh: 10

What do the screens show for `NC(=O)C1CCN(C2=C(NS(=O)(=O)c3ccc(Br)cc3)C(=O)c3ccccc3C2=O)CC1`?
SENP8 block-1: 19; SENP7 block: 34; SENP8 block-2: 41*; SENP6 inh: 41; UBC13 polyUb: -118; Apaf-1 inh: 66*; Apaf-1 inh conf2: 48*; Rh110 interf inh: 14; Fluor interf inh: >100

Results for Cc1ccc(N=Nc2c(N)[nH]n3c(=O)cc(-c4ccccc4)nc23)cc1 ?
SENP8 block-1: 4; SENP7 block: 2; SENP8 block-2: 74*; SENP6 inh: 1; UBC13 polyUb: -109; Apaf-1 inh: 55*; Apaf-1 inh conf2: 64*; Rh110 interf inh: 4; Fluor interf inh: >100
